Test results published in ChEMBL document CHEMBL4393683, “A combinatorial approach for the discovery of drug-like inhibitors of 15-lipoxygenase-1” (Eur J Med Chem, 2019).
The source made the active and inactive calls. The rule behind the calls is not given here.

Assays:
[1] = target: T1, Polyunsaturated fatty acid lipoxygenase ALOX15 (Homo sapiens, UniProt P16050); test: Inhibition of human recombinant N-terminal His6-tagged 15-LOX1 expressed in Escherichia coli BL21(DE3) using linoleic acid as substrate preincubated for 8 mins followed by substrate addition by UV absorption analysis
T1 sequence (P16050 whole entry): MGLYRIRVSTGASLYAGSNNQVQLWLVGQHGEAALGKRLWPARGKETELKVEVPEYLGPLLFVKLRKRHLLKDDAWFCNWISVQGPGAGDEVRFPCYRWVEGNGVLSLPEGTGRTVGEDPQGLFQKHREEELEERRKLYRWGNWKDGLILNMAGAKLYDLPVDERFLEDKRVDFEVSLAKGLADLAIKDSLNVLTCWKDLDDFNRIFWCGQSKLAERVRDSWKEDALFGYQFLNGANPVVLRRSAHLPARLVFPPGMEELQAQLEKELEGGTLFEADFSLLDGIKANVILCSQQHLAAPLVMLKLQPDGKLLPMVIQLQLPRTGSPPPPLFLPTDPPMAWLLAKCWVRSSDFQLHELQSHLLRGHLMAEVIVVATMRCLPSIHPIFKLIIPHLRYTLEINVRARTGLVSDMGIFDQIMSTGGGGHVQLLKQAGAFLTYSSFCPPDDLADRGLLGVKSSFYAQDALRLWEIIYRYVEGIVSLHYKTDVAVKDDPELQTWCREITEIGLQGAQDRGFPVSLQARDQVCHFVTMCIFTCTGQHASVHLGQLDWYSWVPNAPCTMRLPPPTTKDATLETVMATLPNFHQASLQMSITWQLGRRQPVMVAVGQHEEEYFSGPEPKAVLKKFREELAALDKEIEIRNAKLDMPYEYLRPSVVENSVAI

[2] = Stability of compund in pH 7.5 HEPES buffer at 25 uM in presence of human recombinant N-terminal His6-tagged 15-LOX1 expressed in Escherichia coli BL21(DE3) by UV absorption analysis; assay type: physicochemical; conditions: pH 7.5, 25 µM
Outline: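 LA-free control in 25 mM HEPES pH 7.5 at 25 µM compound, run in triplicate. Buffer plus compound was mixed with 10 µL ethanol in place of substrate, then 15-LOX-1 enzyme solution was added. DMSO/buffer served as the vehicle control and buffer replaced enzyme in the blank. Absorbance at 234 nm was monitored over time.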

[3] = Antioxidant activity assessed as DPPH radical scavenging activity incubated for 15 mins under dark condition by spectrophotometric method; assay type: functional
Outline: (§1)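 DPPH radical-scavenging assay run in triplicate in MeOH with 10% DMSO. Compounds were serially diluted 10-fold from a top concentration of 1 mM, or 250 or 500 µM for some, down to 1 nM, with DPPH fixed at 0.1 mM. Incubation was 15 min at ambient temperature, protected from light, with A517 read. The compound-only series was subtracted, data normalized to no-inhibitor absorbance, and EC50 fitted by nonlinear dose–response.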

[4] = Antioxidant activity assessed as ferric ion reducing activity by measuring Fe2+ levels using Fe2+-TPTZ measured 15 secs for 5 mins by FRAP assay; assay type: functional
[5] = Stability of compund in pH 7.5 HEPES buffer at 25 uM in presence of substrate linoleic acid by UV absorption analysis; assay type: physicochemical; conditions: pH 7.5, 25 µM
Outline: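 Enzyme-free control in 25 mM HEPES pH 7.5 at 25 µM compound, run in triplicate, with buffer replacing enzyme. 10 µL of 500 µM linoleic acid stock in ethanol was added; ethanol alone served as the blank, and DMSO/buffer as the vehicle control. Absorbance at 234 nm was monitored over time.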

[6] = Antioxidant activity assessed as DPPH radical scavenging activity at 500 uM incubated for 15 mins under dark condition by spectrophotometric method; assay type: functional; outline: as §1
[7] = Antioxidant activity assessed as DPPH radical scavenging activity at 250 uM incubated for 15 mins under dark condition by spectrophotometric method; assay type: functional; outline: as §1

Structure (SMILES)	IC50 [1] [µM]	Stability [2]	Stability [5]	Activity [3]	Activity [4] [µmol/L]	also measured
CCOC(=O)c1[nH]c2cc(Cl)ccc2c1/C=N/NC(=O)Cc1cccs1	> 10	–	–	–	–	–
CCOC(=O)c1[nH]c2cc(Cl)ccc2c1/C=N/NC(=O)CNc1cccc([N+](=O)[O-])c1	> 10	–	–	–	–	–
CCOC(=O)c1[nH]c2cc(Cl)ccc2c1/C=N/NC(=O)COc1ccc(Cl)cc1Cl	–	Stable	Stable	inactive	< 50	–
CCOC(=O)c1[nH]c2cc(Cl)ccc2c1/C=N/NC(=O)CCC(C)C	> 10	–	–	–	–	–
CCOC(=O)c1[nH]c2cc(Cl)ccc2c1/C=N/NC(=O)CCCOc1ccc(Cl)cc1Cl	> 10	–	–	–	–	–
CCOC(=O)c1[nH]c2cc(Cl)ccc2c1/C=N/NC(=O)COc1ccc([N+](=O)[O-])cc1	> 10	–	–	–	–	–
CCOC(=O)c1[nH]c2cc(Cl)ccc2c1/C=N/NC(=O)Cc1ccc(OC)c(OC)c1	–	Stable	Stable	–	< 50	Activity [7]: inactive
O=C1O[C@H]([C@@H](O)CO)C(O)=C1O [ASCORBIC ACID]	–	–	–	–	–	EC50 [3]: 17.2 µM
CCOC(=O)c1[nH]c2cc(Cl)ccc2c1/C=N/NC(=O)COc1ccc(Cl)cc1	–	Stable	Stable	–	< 50	Activity [6]: inactive
CCCCC(=O)N/N=C/c1c(C(=O)OCC)[nH]c2cc(Cl)ccc12	> 10	–	–	–	–	–
CCOC(=O)c1[nH]c2cc(Cl)ccc2c1/C=N/NC(=O)CC1CCCC1	> 10	–	–	–	–	–
CCOC(=O)c1[nH]c2cc(Cl)ccc2c1/C=N/NC(=O)CSc1nc2ccccc2[nH]1	–	Stable	Stable	inactive	< 50	–
CCOC(=O)c1[nH]c2cc(Cl)ccc2c1C=O	–	–	–	inactive	< 50	–

More lines, main results first:

IC50 [1] [µM]	Stability [2]	Stability [5]	Structure (SMILES)	Activity [3]	Activity [4] [µmol/L]	also measured
> 10	–	–	CCOC(=O)c1[nH]c2cc(Cl)ccc2c1/C=N/NC(=O)COc1ccccc1	–	< 50	Activity [6]: inactive
–	Stable	Stable	CCOC(=O)c1[nH]c2cc(Cl)ccc2c1/C=N/NC(=O)Cc1cccnc1	inactive	< 50	–
1.8	Stable	Stable	CCOC(=O)c1[nH]c2cc(Cl)ccc2c1/C=N/NC(=O)Cc1cccc(O)c1	inactive	< 50	–
> 10	–	–	CCOC(=O)c1[nH]c2cc(Cl)ccc2c1/C=N/NC(=O)Cc1ccccc1	inactive	< 50	–
> 10	–	–	CCOC(=O)c1[nH]c2cc(Cl)ccc2c1/C=N/NC(=O)CCc1ccccc1	–	–	–
> 10	–	–	CCOC(=O)c1[nH]c2cc(Cl)ccc2c1/C=N/NC(=O)[C@H](Cc1ccccc1)NC(=O)OC(C)(C)C	–	–	–
> 10	–	–	CCOC(=O)c1[nH]c2cc(Cl)ccc2c1/C=N/NC(=O)COc1cccc2ccccc12	–	–	–
–	Stable	Stable	CCOC(=O)c1[nH]c2cc(Cl)ccc2c1/C=N/NC(=O)COc1ccccc1Cl	–	< 50	Activity [7]: inactive
0.47	Stable	Stable	CCOC(=O)c1[nH]c2cc(Cl)ccc2c1/C=N/NC(=O)C1CCN(C(=O)OC(C)(C)C)CC1	inactive	< 50	–
4.22	–	–	CCOC(=O)c1[nH]c2cc(Cl)ccc2c1/C=N/NC(=O)c1cc(C(C)(C)C)nn1Cc1cccc(C)c1	inactive	< 50	–
